Screening results (PubChem BioAssay)
Most compounds without a hit are left out; they make up all but 3.5% or so of the library.
PAFAH1B3 FP inh = blocks human PAF acetylhydrolase 1B catalytic subunit 3; recombinant PAFAH1B3, FP-rhodamine probe, fluorescence polarization; Q15102; 340,000 compounds, 0.28% hits; inhibition, % at 3.39 µM;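 active means inhibition above the screen-wide average of all tested compounds plus 3 SD, cut at about 25% in these data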
pPAFAH FP inh = pPAFAH (human) enzyme inhibition; inhibition, % at 3.39 µM; 330,000 compounds, 1.5% hits; AID 463082; recombinant pPAFAH, FP-rhodamine probe fluorescence polarization; Q13093;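 active means inhibition above the mean inhibition across the screen plus 3 SD, cut at about 25% in these data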;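 further: inhibitors block binding of the rhodamine activity-based probe so polarization drops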
Target sequence (Q13093 whole entry, looked up): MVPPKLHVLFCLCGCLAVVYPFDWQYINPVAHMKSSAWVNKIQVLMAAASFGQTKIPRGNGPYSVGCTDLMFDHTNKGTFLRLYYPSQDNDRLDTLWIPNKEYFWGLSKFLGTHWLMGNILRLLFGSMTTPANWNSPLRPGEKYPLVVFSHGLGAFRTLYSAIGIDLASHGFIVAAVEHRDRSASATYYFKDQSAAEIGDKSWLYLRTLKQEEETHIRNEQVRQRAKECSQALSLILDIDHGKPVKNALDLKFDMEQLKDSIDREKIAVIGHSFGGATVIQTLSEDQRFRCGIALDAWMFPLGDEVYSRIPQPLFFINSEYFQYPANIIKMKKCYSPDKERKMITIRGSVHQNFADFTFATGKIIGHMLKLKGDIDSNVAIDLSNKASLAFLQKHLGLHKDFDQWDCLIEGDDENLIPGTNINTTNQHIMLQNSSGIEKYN
PREPL inh = inhibits the human prolyl oligopeptidase-like enzyme; 320,000 compounds, 0.68% hits; inhibition, % at 5.96 µM; recombinant PREPL, fluorescence polarization activity-based probe; AID 2751; in the data active means inhibition above about 43%
Apaf1 inhib = blocks human Apaf-1 apoptosome activity; inhibition, % at 20 µM; AID 489030; 330,000 compounds, 0.71% hits; O14727; reconstituted apoptosome caspase-3 activity, DEVD-Rh110 fluorescence; active means inhibition of at least 40% at 20 µM
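System – cell-free apoptosome with Apaf-1, procaspase-3 and caspase-9 · Buffer or medium – pH 7.5 Hepes buffer with CHAPS, BSA, DTT · Also added – cytochrome c with DEVD-Rh110 · Times – 30 min compound preincubation, 50 min activation, room temperature · Technique – Rh110 fluorescence intensity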
PAFAH1B2 FP inh = blocks human PAF acetylhydrolase 1b catalytic subunit 2 | P68402 | recombinant PAFAH1B2, FP-rhodamine activity probe, fluorescence polarization | inhibition, % at 3.39 µM | 340,000 compounds, 1.2% hits;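 active means inhibition above the mean of all tested compounds plus 3 SD, cut at about 24% in these data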
Target sequence (P68402 whole entry, looked up): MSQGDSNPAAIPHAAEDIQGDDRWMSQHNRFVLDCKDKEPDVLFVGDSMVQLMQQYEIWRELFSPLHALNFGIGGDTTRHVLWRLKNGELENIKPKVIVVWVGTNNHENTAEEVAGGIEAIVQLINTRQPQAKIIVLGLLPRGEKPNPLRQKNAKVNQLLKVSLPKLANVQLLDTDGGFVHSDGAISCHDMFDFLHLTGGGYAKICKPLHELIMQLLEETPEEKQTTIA
PAFAH2 inh = PAFAH2 (human) inhibition; Q99487; recombinant PAFAH2, FP-rhodamine activity probe, fluorescence polarization; inhibition, % at 3.39 µM; 340,000 compounds, 0.99% hits;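 active means inhibition above the mean over all tested compounds plus 3 SD, cut at about 30% in these data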;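 further: inhibitors block probe labeling of enzyme so polarization drops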
Of the large screens only hits and unclear results are named; the others gave an inactive call.

CC(=O)[C@@H]1[C@@H]2C(=O)N(Cc3ccccc3)C(=O)[C@@H]2C2c3ccccc3C=CN21 (some centres undefined)	Apaf1 inhib 67.4
CC1=CC(=O)O[C@@H]1[C@@]1(C)C[C@H]2OC(=O)C[C@H]3[C@@H](C)C(=O)C(O)=C1[C@@]23CO	none
O=C(Cn1nc(Br)nc1Br)c1ccccc1	PAFAH1B3 FP inh 47, PAFAH1B2 FP inh 29, PAFAH2 inh 52
O=C(CN1C(=O)NC2(CCCCCCC2)C1=O)NCc1ccccc1	none
COc1cccc(OCC(=O)N(Cc2nc(-c3ccc(Cl)cc3)no2)C(C)C)c1	pPAFAH FP inh 26.2
COc1ccccc1NS(=O)(=O)c1ccc(O)c(C(N)=O)c1	none
CC(NC(=O)COC(=O)c1ccc([N+](=O)[O-])s1)c1ccccc1 (centres undefined)	pPAFAH FP inh 25
CCN(CC)S(=O)(=O)c1cccc(C(=O)OCC(=O)NC(C)c2ccccc2)c1 (centres undefined)	pPAFAH FP inh 27, PAFAH2 inh 45
O=c1[nH]c2ccc(S(=O)(=O)N3CCC(Cc4ccccc4)CC3)cc2o1	PAFAH1B2 FP inh 29
N#Cc1c(NC(=O)c2ccco2)sc2c1CCC2	pPAFAH FP inh 29.9
CC(C)C(OC(=O)c1nsc(Cl)c1Cl)C(=O)NCc1ccccc1 (centres undefined)	pPAFAH FP inh 26
Cc1ccc(NC(=O)CSc2nn(-c3ccccc3)c(=S)s2)cc1S(=O)(=O)N(C)C	none
CN(C)S(=O)(=O)c1cc(NC(=O)COC(=O)CC2CC3CCC2C3)ccc1Cl (centres undefined)	pPAFAH FP inh 26, PAFAH2 inh 77
CCCCCCc1nc2c(=O)[nH]c3ccccc3c2o1	none
O=C(COC(=O)CC12CC3CC(CC(C3)C1)C2)Nc1ncc(Cl)cc1Cl	pPAFAH FP inh 27
Cn1c2ccccc2c2cc(/C=N/NC(=O)c3ccccc3F)ccc21	none
CC(NC(=O)COC(=O)c1cc(Cl)nc(Cl)c1)c1ccccc1 (centres undefined)	none
CCCCN(C(=O)c1c(C)[nH]c(C(=O)OCC)c1C)c1ccccc1	PAFAH1B2 FP inh 28.2
CCC1OC23CCCCC2C(C#N)(C(=N)O3)C1(C#N)C#N (centres undefined)	PAFAH1B3 FP inh 32.7, PAFAH1B2 FP inh 33.5, PAFAH2 inh 47.5
Cc1nn(-c2ccccc2)c2nc(N)c(C#N)c(-c3ccc(O)c(O)c3)c12	PAFAH1B3 FP inh 32, pPAFAH FP inh 31
COc1cccc(NC(=O)CN(C)C(=O)c2cccc(NS(=O)(=O)c3ccccc3)c2)c1	none
O=S(=O)(NCCc1cccs1)c1ccc(Br)cc1	PAFAH1B2 FP inh 25
COc1ccc(-c2ccc(SCC(=O)NC3CCCC3)nn2)cc1OC	none
COc1ccc(NS(=O)(=O)c2ccc(C)c(C(=O)N(C)CCc3ccc(OC)c(OC)c3)c2)cc1	none
Oc1ccc(/C=N/N(c2ccccc2)c2ccccc2)c(O)c1O	pPAFAH FP inh 69
CC(=O)c1cccc(NC(=O)CSc2ncc(C(=O)Nc3ccccc3)c(=O)n2C)c1	pPAFAH FP inh 31
Cc1ccc(NS(=O)(=O)c2cc(C(=O)Nc3cccc([N+](=O)[O-])c3)ccc2C)cc1	none
O=C(CNS(=O)(=O)c1ccc(Cl)cc1)N1CCN(c2ccc(F)cc2)CC1	none
O=C(Nc1ccc(S(=O)(=O)Nc2nccs2)cc1)c1cccc(F)c1	none
O=S(=O)(Nc1cccnc1)c1ccc(Br)c2ccccc12	PAFAH1B2 FP inh 26
COc1ccc(Cl)cc1NC(=O)c1nnn(CC(=O)Nc2ccc(C)c(C)c2)c1N	none
C=CCn1c(C)nnc1SCC(=O)Nc1oc(C)c2c(C)n[nH]c(=O)c12	none
COC(=O)c1nnn(-c2nonc2N)c1CN1CCCC1	none
Cc1ccc(CSCCNS(=O)(=O)c2ccc(C)cc2)cc1	PAFAH1B2 FP inh 25
Nc1ccc(CSc2ccccc2)cc1	PAFAH1B2 FP inh 32 (no result: pPAFAH FP inh, PREPL inh, Apaf1 inhib)
CCC(C)c1ccc(C2C3=C(Nc4nc(N)[nH]c(=O)c42)c2ccccc2C3=O)cc1 (centres undefined)	pPAFAH FP inh 25
Cc1cc(-c2cccc([N+](=O)[O-])c2)nc2ccccc12	none
C[C@H](NC(=O)C1CCN(S(=O)(=O)c2ccccc2)CC1)C(=O)NCc1cccc(C(F)(F)F)c1	none
O=c1oc2ccccc2cc1-c1nc2c(s1)CCc1ccccc1-2	none
CCOc1cc(Br)cc(/C=C2\SC(=Nc3ccccc3)NC2=O)c1O	pPAFAH FP inh 25
NC(=O)c1ccsc1NC(=O)COC(=O)c1cccnc1Cl	none
CCC(c1ccccc1)c1nc(-c2ccccn2)no1 (centres undefined)	PAFAH1B2 FP inh 27
COc1cccc(C(=O)OCC(=O)Nc2ccc3c(c2)OCCO3)c1	pPAFAH FP inh 28, PAFAH2 inh 76
S=c1[nH]nc(-c2ccccc2Br)n1Cc1ccccc1	PAFAH1B2 FP inh 29
Cc1ccc2c(c1)CCCN2C(=O)c1cc(C)on1	none
CN1/C(=C\C(=O)COC(=O)c2ccc(O)c(O)c2)C(C)(C)c2ccccc21	pPAFAH FP inh 32.4 (no result: PAFAH1B3 FP inh, PAFAH1B2 FP inh, PAFAH2 inh)
CC1CCCCC1NC(=O)COC(=O)c1ccc2ccccc2n1 (centres undefined)	pPAFAH FP inh 27.0
COc1ccccc1-c1cc(C(=O)N2CCCC2)no1	none
O=C(NNC(=O)C12CC3CC(CC(C3)C1)C2)c1ccccc1O	PAFAH1B2 FP inh 36, PAFAH2 inh 63
COc1ccc(C(=O)C2CCCN(C(=O)c3cccc(Cl)c3F)C2)cc1OC (centres undefined)	none
O=C(COC(=O)CCC(=O)c1cccs1)Nc1ccc(Cl)cn1	none
COc1ccccc1NC(=O)Cc1nnc(SCC(=O)NC2=NCCS2)n1C	none
O=C(Nc1nnc(SCc2c(Cl)cccc2Cl)s1)C1CC(=O)N(c2ccc3c(c2)OCCO3)C1 (centres undefined)	pPAFAH FP inh 31.7
CCOC(=O)c1cnc2c(C)c(Cl)ccc2c1Nc1ccc(S(=O)(=O)Nc2ncccn2)cc1	none (no result: PAFAH1B3 FP inh, PAFAH1B2 FP inh, PAFAH2 inh)
Cc1ccc(CCNS(=O)(=O)c2ccc3c(c2)NC(=O)C(C)C(=O)N3)cc1 (centres undefined)	PAFAH1B2 FP inh 27
NNC(=O)c1nn(-c2ccc(Cl)cc2)cc1O	pPAFAH FP inh 34
O=C(c1[nH]nc2c1CCc1ccccc1-2)N1CCN(Cc2ccc3c(c2)OCO3)CC1	none
CCc1ccccc1NC(=O)CSc1ccsc1[N+](=O)[O-]	pPAFAH FP inh 25
Cc1noc(C)c1COc1ccccc1C(=O)NC(C)c1ccc(Cl)cc1 (centres undefined)	PAFAH1B2 FP inh 32.2
COc1ccc(S(=O)(=O)N2CCN(C(=O)[C@@H]3CCC(=O)N3C3OC(=O)c4ccccc43)CC2)cc1 (some centres undefined)	PAFAH1B2 FP inh 33.0
CN(CC(=O)Nc1cccc(F)c1)C(=O)/C=C/c1cc(Br)ccc1OC(F)F	none
CCOc1ccc(-n2cc(-c3ccccc3)c3c(SC(C)C(=O)OC)ncnc32)cc1 (centres undefined)	pPAFAH FP inh 30.3
O=C(CCC(=O)N1CCN(Cc2ccc(F)cc2)CC1)Nc1nnc(C2CCCCC2)s1	none
C#CCOCCOCCOCCNc1nc(N2CCOCC2)nc(N2CCN(C(=O)[C@H]([C@@H](C)CC)n3cc(CCCN=C(N)N)nn3)CC2)n1	none
Nc1cc(=O)[nH]c(SCC(=O)NC2CCCc3ccccc32)n1 (centres undefined)	none
CC(C)(C)[C@H]1COC(=O)[C@@H](Cc2ccc(F)cc2)C/C=C\C[C@@H](CC(=O)N[C@@H](CO)Cc2ccccc2)C(=O)N1	PAFAH1B2 FP inh 34
COC(=O)c1cc(NC(=O)c2cccc(C(F)(F)F)c2)c(=O)oc1C/C=N/OCc1cccc(Cl)c1Cl	pPAFAH FP inh 27
CC(=O)Nc1ccc(S(=O)(=O)N2CCC(NC(=O)C(Cc3cccc(F)c3)NC(C)=O)CC2)cc1 (centres undefined)	none
CCCc1cc(=O)[nH]c(SCC(=O)NC2CCCc3ccccc32)n1 (centres undefined)	PAFAH1B2 FP inh 26
